According to ChEMBL document CHEMBL5550111, “Design, synthesis and biological evaluation of aryloxy thiophosphoramidate triesters of anticancer nucleoside analogues” (Bioorg Med Chem, 2024):

How the values were obtained:
[1] = tested on: MIA PaCa-2; assay: Cytotoxicity against human MIA PaCa-2 cells assessed as inhibition of cell viability incubated for 72 hrs by MTS assay; format: functional, cell-based; settings: MIA PaCa-2, 72 h
Method in brief: (§1)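 Cells seeded at 0.5 to 100 × 10^3 per well the day before treatment, then exposed for 72 h to 9 serial concentrations (3.16-fold dilutions, top 198 μM), in duplicate. MTS added for a final 4 h at 37 °C and absorbance read. IC50 is the concentration giving 50% loss of viability. MI% is the maximum inhibition over the tested range.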

[2] = tested on: MIA PaCa-2; assay: Cytotoxicity against human MIA PaCa-2 cells assessed as maximum inhibition of cell viability upto 198 uM incubated for 72 hrs by MTS assay relative to control; format: functional; settings: up to 198 µM
Method in brief: (§2)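 Cells seeded at 0.5 to 100 × 10^3 per well the day before drug addition, then exposed to compound for 72 h. MTS added afterwards, with a further 4 h at 37 °C, and absorbance read. Tested in duplicate at 9 serial 3.16-fold dilutions, top concentration 198 μM. MI% is the maximum inhibition of viability across the tested range.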

[3] = Cytotoxicity against human T24/83 cells assessed as inhibition of cell viability incubated for 72 hrs by MTS assay; format: functional, cell-based; settings: T24/83, 72 h; method in brief: as §1
[4] = Cytotoxicity against human T24/83 cells assessed as maximum inhibition of cell viability upto 198 uM incubated for 72 hrs by MTS assay relative to control; format: functional; settings: up to 198 µM; method in brief: as §2
[5] = tested on: 5637; assay: Cytotoxicity against human 5637 cells assessed as inhibition of cell viability incubated for 72 hrs by MTS assay; format: functional, cell-based; settings: Homo sapiens, 5637, 72 h; method in brief: as §1
[6] = tested on: 5637; assay: Cytotoxicity against human 5637 cells assessed as maximum inhibition of cell viability upto 198 uM incubated for 72 hrs by MTS assay relative to control; format: functional; settings: up to 198 µM; method in brief: as §2
[7] = tested on: PC-3; assay: Cytotoxicity against human PC-3 cells assessed as inhibition of cell viability incubated for 72 hrs by MTS assay; format: functional, cell-based; settings: PC-3, 72 h; method in brief: as §1
[8] = tested on: PC-3; assay: Cytotoxicity against human PC-3 cells assessed as maximum inhibition of cell viability upto 198 uM incubated for 72 hrs by MTS assay relative to control; format: functional; settings: up to 198 µM; method in brief: as §2
[9] = tested on: HT-29; assay: Cytotoxicity against human HT-29 cells assessed as inhibition of cell viability incubated for 72 hrs by MTS assay; format: functional, cell-based; settings: HT-29, 72 h; method in brief: as §1
[10] = tested on: HT-29; assay: Cytotoxicity against human HT-29 cells assessed as maximum inhibition of cell viability upto 198 uM incubated for 72 hrs by MTS assay relative to control; format: functional; settings: up to 198 µM; method in brief: as §2
[11] = tested on: COLO 205; assay: Cytotoxicity against human COLO 205 cells assessed as inhibition of cell viability incubated for 72 hrs by MTS assay; format: functional, cell-based; settings: COLO 205, 72 h; method in brief: as §1
[12] = tested on: COLO 205; assay: Cytotoxicity against human COLO 205 cells assessed as maximum inhibition of cell viability upto 198 uM incubated for 72 hrs by MTS assay relative to control; format: functional; settings: up to 198 µM; method in brief: as §2
[13] = tested on: MDA-MB-231; assay: Cytotoxicity against human MDA-MB-231 cells assessed as inhibition of cell viability incubated for 72 hrs by MTS assay; format: functional, cell-based; settings: MDA-MB-231, 72 h; method in brief: as §1
[14] = tested on: MDA-MB-231; assay: Cytotoxicity against human MDA-MB-231 cells assessed as maximum inhibition of cell viability upto 198 uM incubated for 72 hrs by MTS assay relative to control; format: functional; settings: up to 198 µM; method in brief: as §2
[15] = tested on: MCF7; assay: Cytotoxicity against human MCF7 cells assessed as inhibition of cell viability incubated for 72 hrs by MTS assay; format: functional, cell-based; settings: MCF7, 72 h
[16] = tested on: MCF7; assay: Cytotoxicity against human MCF7 cells assessed as maximum inhibition of cell viability upto 198 uM incubated for 72 hrs by MTS assay relative to control; format: functional; settings: up to 198 µM; method in brief: as §2
[17] = tested on: A498; assay: Cytotoxicity against human A498 cells assessed as inhibition of cell viability incubated for 72 hrs by MTS assay; format: functional, cell-based; settings: A498, 72 h; method in brief: as §1
[18] = tested on: A498; assay: Cytotoxicity against human A498 cells assessed as maximum inhibition of cell viability upto 198 uM incubated for 72 hrs by MTS assay relative to control; format: functional; settings: up to 198 µM; method in brief: as §2
[19] = Cytotoxicity against human ACHN-luc2 cells assessed as inhibition of cell viability incubated for 72 hrs by MTS assay; format: functional, cell-based; settings: ACHN-luc2, 72 h; method in brief: as §1
[20] = Cytotoxicity against human ACHN-luc2 cells assessed as maximum inhibition of cell viability upto 198 uM incubated for 72 hrs by MTS assay relative to control; format: functional; settings: up to 198 µM; method in brief: as §2
[21] = tested on: CAKI-2; assay: Cytotoxicity against human CAKI-2 cells assessed as inhibition of cell viability incubated for 72 hrs by MTS assay; format: functional, cell-based; settings: CAKI-2, 72 h; method in brief: as §1
[22] = tested on: CAKI-2; assay: Cytotoxicity against human CAKI-2 cells assessed as maximum inhibition of cell viability upto 198 uM incubated for 72 hrs by MTS assay relative to control; format: functional; settings: up to 198 µM; method in brief: as §2
[23] = tested on: HepG2; assay: Cytotoxicity against human HepG2 cells assessed as inhibition of cell viability incubated for 72 hrs by MTS assay; format: functional, cell-based; settings: HepG2, 72 h; method in brief: as §1
[24] = tested on: HepG2; assay: Cytotoxicity against human HepG2 cells assessed as maximum inhibition of cell viability upto 198 uM incubated for 72 hrs by MTS assay relative to control; format: functional; settings: up to 198 µM; method in brief: as §2
[25] = tested on: RL; assay: Cytotoxicity against human RL cells assessed as inhibition of cell viability incubated for 72 hrs by MTS assay; format: functional, cell-based; method in brief: as §1
[26] = tested on: RL; assay: Cytotoxicity against human RL cells assessed as maximum inhibition of cell viability upto 198 uM incubated for 72 hrs by MTS assay relative to control; format: functional; settings: up to 198 µM; method in brief: as §2
[27] = tested on: K562; assay: Cytotoxicity against human K562 cells assessed as inhibition of cell viability incubated for 72 hrs by MTS assay; format: functional, cell-based; settings: K562, 72 h; method in brief: as §1
[28] = tested on: K562; assay: Cytotoxicity against human K562 cells assessed as maximum inhibition of cell viability upto 198 uM incubated for 72 hrs by MTS assay relative to control; format: functional; settings: up to 198 µM; method in brief: as §2
[29] = tested on: KG-1; assay: Cytotoxicity against human KG-1 cells assessed as inhibition of cell viability incubated for 72 hrs by MTS assay; format: functional, cell-based; settings: KG-1, 72 h; method in brief: as §1
[30] = tested on: KG-1; assay: Cytotoxicity against human KG-1 cells assessed as maximum inhibition of cell viability upto 198 uM incubated for 72 hrs by MTS assay relative to control; format: functional; settings: up to 198 µM; method in brief: as §2
[31] = tested on: HL-60; assay: Cytotoxicity against human HL-60 cells assessed as inhibition of cell viability incubated for 72 hrs by MTS assay; format: functional, cell-based; settings: HL-60, 72 h; method in brief: as §1
[32] = tested on: HL-60; assay: Cytotoxicity against human HL-60 cells assessed as maximum inhibition of cell viability upto 198 uM incubated for 72 hrs by MTS assay relative to control; format: functional; settings: up to 198 µM; method in brief: as §2
[33] = tested on: MOLT-4; assay: Cytotoxicity against human MOLT-4 cells assessed as inhibition of cell viability incubated for 72 hrs by MTS assay; format: functional, cell-based; settings: MOLT-4, 72 h; method in brief: as §1
[34] = tested on: MOLT-4; assay: Cytotoxicity against human MOLT-4 cells assessed as maximum inhibition of cell viability upto 198 uM incubated for 72 hrs by MTS assay relative to control; format: functional; settings: up to 198 µM; method in brief: as §2

Row | SMILES | IC50 [1] | Imax [2] | IC50 [3] | Imax [4] | IC50 [5] | Imax [6] | IC50 [7] | Imax [8] | IC50 [9] | Imax [10] | IC50 [11] | Imax [12] | IC50 [13] | Imax [14] | IC50 [15] | Imax [16] | IC50 [17] | Imax [18] | IC50 [19] | Imax [20] | other results
1 | C[C@H](NP(=S)(OC[C@@H]1C[C@@H](O)[C@H](n2cnc3c(N)ncnc32)O1)Oc1ccccc1)C(=O)OCc1ccccc1 (stereo partly drawn) | 12.6 µM | 100% | 42.6 µM | 100% | 82.6 µM | 100% | 62.8 µM | 97% | 57.9 µM | 100% | 41.8 µM | 99% | 50.6 µM | 96% | 40.4 µM | 100% | 44.5 µM | 95% | 33.9 µM | 97% | IC50 [21]: 76 µM; Imax [22]: 78%; IC50 [23]: 25.3 µM; Imax [24]: 100%; IC50 [25]: 95.6 µM; Imax [26]: 113%; IC50 [27]: 64.5 µM; Imax [28]: 96%; IC50 [29]: 60 µM; Imax [30]: 98%; IC50 [31]: 73.7 µM; Imax [32]: 99%; IC50 [33]: 9.19 µM; Imax [34]: 99%
2 | Nc1ncnc2c1ncn2[C@@H]1O[C@H](CO)C[C@H]1O [CORDYCEPIN] | 76.8 µM | 87% | 99.1 µM | 96% | 71.6 µM | 44% | 85.3 µM | 70% | 26.3 µM | 90% | 108 µM | 24% | 78.6 µM | 59% | 45.9 µM | 93% | 85.4 µM | 18% | 77 µM | 14% | IC50 [21]: 94.2 µM; Imax [22]: 25%; IC50 [23]: 77.2 µM; Imax [24]: 71%; IC50 [25]: 135 µM; Imax [26]: 4%; IC50 [27]: 94.4 µM; Imax [28]: 70%; IC50 [29]: 89 µM; Imax [30]: 92%; IC50 [31]: 145 µM; Imax [32]: 57%; IC50 [33]: 85.3 µM; Imax [34]: 77%
